GAA850 FXN act = activators of GAA850 frataxin (FXN) promoter | HEK293 lucGAA850 FXN promoter luciferase reporter, 24 h; percent of 10 µM SAHA response | activation, % at 6 µM | hit rate 0.56% among 360,000;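 active means activation above the average of all compounds screened plus 3 SD, cutoff fixed separately per campaign, cut at about 7.5% in these data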;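 further: 0% = DMSO wells and 100% = 10 µM SAHA wells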
CHOP inh = inhibitors of CHOP induction in ER stress response; inhibition, % at 10 µM; hit rate 3.8% among 220,000; AID 2732; CHO-K1 CHOP-promoter luciferase, tunicamycin-induced, 15-18 h;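 active means compounds that reduced the stress-induced luciferase reporter signal by more than about 70% of percent inhibition, limit read from the data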;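 further: 0% = tunicamycin plus vehicle and 100% = wells without tunicamycin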
UPR XBP1 act = adaptive UPR (XBP1) activation; CHO-XBP1 luciferase reporter, IRE1-XBP1 UPR activation, luminescence; percent of tunicamycin response, DMSO as zero; activation, % at 20 µM; hit rate 0.33% among 330,000;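 active means versus positive control, 20 µM dose yields 30% or more activation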;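 further: 100% = tunicamycin at 10 µg/mL and 0% = DMSO only wells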
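Material – CHO cell line with stable XBP1 luciferase reporter · Buffer or medium – F12 plus 10% FBS · Compound – single point, 20 µM final compound, 1% DMSO · Schedule – 16-18 h cell attachment at 37 °C, then 6 h compound exposure · Signal – Steady-Glo luminescence read · Benchmarks – high control tunicamycin 10 µg/mL final, low control DMSO vehicle only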
CHOP UPR activ = apoptotic UPR (CHOP) activation; CHO-CHOP luciferase reporter, luminescence; percent of tunicamycin response over DMSO baseline; activation, % at 10 µM; hit rate 0.34% among 330,000;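 active means at 10 µM dose, activation of 40% or more, normalized to positive control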;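 further: 100% = tunicamycin at 10 µg/mL and 0% = DMSO alone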
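assay system = CHO CHOP reporter cells | amount = 500 CHO-CHOP cells per well | buffer or medium = F12 with 10% FBS | incubation = 16-18 h cell attachment, then 6 h compound exposure, 37 °C | detection = luminescence read with Steady-Glo | read-out = percent activation relative to tunicamycin control | controls = tunicamycin high control, DMSO low control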
UPR CHOP confirm = apoptotic UPR (CHOP) activation, confirmed; shares compounds with CHOP UPR activ; hit rate 64% among 1,000; AID 463112; CHO-CHOP cells, CHOP-luciferase reporter luminescence; percent of tunicamycin response, DMSO as zero; activation, % at 10 µM; in the data active means activation above about 33%;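 further: 0% = DMSO wells and 100% = tunicamycin 10 µg/mL wells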
XBP1 UPR conf = adaptive UPR (XBP1) activation, confirmed. shares compounds with UPR XBP1 act. CHO-XBP1 IRE1-XBP1 luciferase reporter, luminescence. AID 485299. hit rate 63% among 1,000. activation, % at 20 µM;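 active means reporter signal at least 30% of the positive control's activation in two or more of four replicate wells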;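 further: plate controls were DMSO negative control for no effect and tunicamycin 10 µg/mL positive control for full effect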
GAA30 FXN cntr = activates GAA30 frataxin promoter, counter-screen for GAA850 activators | shares compounds with GAA850 FXN act | HEK293 lucGAA30 FXN promoter luciferase, 24 h; DMSO = 0%, 5 µM ipriflavone = 100% | activation, % at 6 µM | hit rate 66% among 1,900 | AID 588350;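 active means mean activation above the mean of solvent-only control wells plus 3 SD, cut at about 22% in these data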;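 further: counterscreen of GAA850 promoter hits where activity marks nonselective or luminescence artifacts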
GAA850 confirm = confirmation of GAA850 frataxin (FXN) promoter activators; hit rate 86% among 1,900; HEK293 lucGAA850 FXN promoter luciferase reporter, 24 h; 100% = activation by SAHA; AID 588351; shares compounds with GAA850 FXN act; activation, % at 6 µM;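 active means mean activation above a set limit taken from the primary screen, cut at about 8% in these data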;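 further: 0% = DMSO wells and 100% = 10 µM SAHA wells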
Numbers without * were called inactive; · = not tested or not shown. Many of the other results were omitted from the sample, so hits are more common in it than they were.

SMILES	GAA850 FXN act	CHOP inh	UPR XBP1 act	CHOP UPR activ	UPR CHOP confirm	GAA30 FXN cntr	GAA850 confirm	others
O=C(N/N=C/c1ccccn1)c1cc(-c2ccccc2)nc2ccccc12	7.7*	3	-4	133*	131*	-118	-37
COc1cccc(NC(=O)N(C)C[C@@H]2OCc3cn(nn3)CCCC(=O)N([C@H](C)CO)C[C@H]2C)c1	0	·	·	·	·	·	·
O=C(COc1ccccc1)N(Cc1ccco1)c1ccc(O)cc1	1	26	-2	2	·	·	·
CCC(Sc1nc(C)cc(=O)[nH]1)C(=O)Nc1sc2c(c1C#N)CCCC2 (configuration not stated)	3	19	0	1	·	·	·
Cc1c(CCO)c(=O)n2c([nH]c3ccccc32)c1C#N	-1	·	-5	-2	·	·	·
CCN1CCN(C(=O)/C=C/c2ccc(C)o2)CC1	2	-12	1	1	·	·	·
O=C(Oc1c(CN2CCOCC2)cc(Cl)c2cccnc12)c1ccccc1F	7.7*	67	20	79*	70*	12	14*
COc1cc(NC(=O)c2cccs2)ccc1NC(=O)c1cc2ccccc2o1	0	91*	69*	38	·	·	·	XBP1 UPR conf=37*
Oc1ccc(-c2csc(-c3ccccc3)n2)cc1O	8.8*	-92	13	143*	53*	41*	34*
Cc1cc(O)c(-c2cc(O)c(C)cc2O)cc1O	11*	-154	-8	74*	136*	18	29*
O=C(N/N=C/c1ccccn1)c1ccc(Cl)c(Cl)c1	9.1*	·	1	208*	233*	-108	-30
Cc1c(N=Cc2c(O)n(C3CCCCC3)c(=O)[nH]c2=O)c(=O)n(-c2ccccc2)n1C	0	25	-8	-1	·	·	·
O=Cc1ccc(OCc2cccc(C(F)(F)F)c2)cc1O	0	47	-2	1	·	·	·
Cc1ccc2nc(-c3ccc(O)c(O)c3)cn2c1	10*	·	1	155*	61*	122*	49*
c1ccc(N2CCN(c3nc(-c4ccccn4)nc4ccccc34)CC2)cc1	-3	-24	17	97*	21	·	·
C[C@H](CO)N1C[C@H](C)[C@H](CN(C)C(=O)Cc2cccnc2)Oc2ncc(Br)cc2C1=O	1	·	·	·	·	·	·
O=[N+]([O-])c1cc(Cl)c(O)c2ncccc12	1	28	-2	0	·	·	·
CCCCn1c(/C=N/Nc2nc3ccccc3[nH]2)nc2ccccc21	12*	-39	28	113*	294*	-92	-30
COc1cc(C(C#N)N2N=C(c3ccccc3)CC2c2ccccc2)ccc1O (configuration not stated)	0	56	3	2	·	·	·
O=c1oc(-c2ccc(O)c(O)c2)cc2cccc(O)c12	13*	·	19	54*	9	129*	46*
COc1ccc(OC)c(NS(=O)(=O)c2ccc3[nH]c(=O)[nH]c3c2)c1	-1	·	·	·	·	·	·
COc1ccc(Nc2ccc3c(c2)=NC2(CCCCC2)[N+]=3[O-])cc1	17*	-36	13	45*	21	50*	106*
O=C(/C=C\c1ccc(-c2ccccc2)o1)c1ccccc1	12*	52	10	79*	4	67*	27*
O=C(CC1CCCC1)NCCS(=O)(=O)N1CCN(c2ccccc2)CC1	-2	·	·	·	·	·	·
CN1CCN(c2nc(-c3ccccn3)nc3ccccc23)CC1	0	-30	-2	-2	·	·	·
SMILES	GAA850 FXN act	CHOP inh	UPR XBP1 act	CHOP UPR activ	UPR CHOP confirm	GAA30 FXN cntr	GAA850 confirm	others
COc1ccc(CCNC(=O)c2cc3c(=O)n4cccc(C)c4nc3n(Cc3ccco3)c2=N)cc1OC	13*	·	1	245*	1	3	6
O=[N+]([O-])c1ccc(Sc2cccc3cccnc23)c([N+](=O)[O-])c1	22*	15	-2	256*	158*	-96	-22
CCCCNC(=O)C1(C)CCCCN1C(=O)c1ccc2c(c1)CCO2 (configuration not stated)	0	·	·	·	·	·	·
CCCCN1CC(COCc2ccccc2)Oc2cccc(OCc3ccc(OC)cc3)c2S1(=O)=O (configuration not stated)	1	·	·	·	·	·	·
O=C(CCS(=O)(=O)c1ccccc1)N(CCCN1CCOCC1)c1nc2ccc(F)cc2s1	15*	·	-7	57*	21	105*	66*
COc1ccc(NS(=O)(=O)c2ccc(N3CCOCC3)c(NC(=O)c3ccc(F)cc3)c2)cc1	-3	-20	-2	4	·	·	·
C[C@@H](NC(=O)c1coc(=O)c(Br)c1)c1ccccc1	8.8*	36	-9	115*	97*	-10	5
O=C(CCl)Nc1cc(S(=O)(=O)N2CCCCCC2)ccc1Cl	11*	78*	-2	83*	70*	-10	14*
CCc1cccc(CC)c1NC(=O)/C(C#N)=C/c1ccccc1C(F)(F)F	8.0*	84*	70*	71*	72*	-12	13*	XBP1 UPR conf=34*
COc1ccc(N=Cc2c(O)c3ccccc3oc2=O)cc1	4	-142	102*	128*	68*	·	·	XBP1 UPR conf=38*
COC(=O)c1ccc2c(=O)n(CC3CCCO3)c(SCC(=O)Nc3ccccc3OC)nc2c1 (configuration not stated)	-2	12	14	3	·	·	·
Cc1ccc(NC2=C(Cl)C(=O)c3ccccc3C2=O)cc1	4	7	·	·	·	·	·
COc1nc(N)nc(NC(=O)c2cccs2)c1N=O	16*	·	-1	70*	62*	4	31*
CCCCN1C[C@H](CSC)[C@@H](CC(=O)Nc2ccc(Br)cc2)C1=O	-1	·	·	·	·	·	·
O=C(NCCc1ccc(F)cc1)c1coc(=O)c(Br)c1	10*	·	-8	125*	88*	-6	17*
O=C(Cn1nnc(-c2ccccc2)n1)NCc1ccco1	0	6	-2	-2	·	·	·
COc1ccc(NC(=O)c2oc3ccccc3c2NC(=O)C2CC2)c(OC)c1	0	·	0	2	·	·	·
COc1ccc(O)c(/C=N/Nc2nc(Nc3ccccc3)nc(-n3nc(C)cc3C)n2)c1	8.7*	11	0	102*	112*	11	16*
CCOCCC(=O)Nc1ccc2c(c1)c(=O)n(C)n2C/C=C/c1ccccc1	-4	·	·	·	·	·	·
COc1ccc(CCC(C)Nc2ccccc2F)cc1 (configuration not stated)	3	49	-1	-1	·	·	·
COC(=O)[C@@H]1[C@@H](C#N)C2(c3ccccc3-c3ccccc32)N(c2ccc(Cl)cc2)N1C#N	12*	82*	4	92*	55*	-16	19*
CN(C)CCNc1ncnc2c1ncn2[C@H]1CN(Cc2ccc(Cl)cc2)C[C@@H](CO)O1	2	·	·	·	·	·	·
N#C/C(=C/c1ccc(N2CCOCC2)o1)c1nc2ccccc2[nH]1	2	7	-5	0	·	·	·

Screens from PubChem.
